Source: PubChem (several laboratories)
In the library only some 11% were active in any assay of this set; here they are far more common.
RORA act: activators of orphan receptor RORA, primary screen, cell-based, luminescence; CHO-K1 Gal4-RORA LBD luciferase reporter; percent increase over mock-subtracted basal signal; activation, % at 10 µM; Nuclear receptor ROR-alpha (Homo sapiens), P35398; AID 560, 2006; 65,000 compounds, 1.5% hits;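 active = activation above the mean of all tested compounds plus 3 SD, cut at about 49% in these data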;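 also: 0% = DMSO-treated RORA cells and 100% = added signal equal to DMSO minus mock-transfected cells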
M1 antag: antagonists of rat M1 muscarinic receptor; CHO-M1 cells, Fluo-4 calcium, ACh EC80 antagonist mode; stronger effect = lower value; 64,000 compounds, 3.4% hits; Muscarinic acetylcholine receptor M1 (Rattus norvegicus), P08482; AID 628, 2007; B-score at 10 µM;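 active = calcium fluorescence response, raw or row-and-column corrected B-score, differing from the plate sample mean either way at a set confidence level, mostly lower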
D1 mod: D1 CRE-luciferase signal change, two-sided – cell-based, HEK293 D1, dopamine EC30, D1 allosteric modulator project, primary screen; B-score at 10 µM; D(1A) dopamine receptor (Homo sapiens), P21728; 58,000 compounds, 5.9% hits; dopamine EC30 potentiation; actives deviate in either direction;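 active = luminescence count or its row- and column-corrected plate score outside the 99.7% band of the plate's sample wells, on either side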
Target sequence (P21728 whole entry, looked up): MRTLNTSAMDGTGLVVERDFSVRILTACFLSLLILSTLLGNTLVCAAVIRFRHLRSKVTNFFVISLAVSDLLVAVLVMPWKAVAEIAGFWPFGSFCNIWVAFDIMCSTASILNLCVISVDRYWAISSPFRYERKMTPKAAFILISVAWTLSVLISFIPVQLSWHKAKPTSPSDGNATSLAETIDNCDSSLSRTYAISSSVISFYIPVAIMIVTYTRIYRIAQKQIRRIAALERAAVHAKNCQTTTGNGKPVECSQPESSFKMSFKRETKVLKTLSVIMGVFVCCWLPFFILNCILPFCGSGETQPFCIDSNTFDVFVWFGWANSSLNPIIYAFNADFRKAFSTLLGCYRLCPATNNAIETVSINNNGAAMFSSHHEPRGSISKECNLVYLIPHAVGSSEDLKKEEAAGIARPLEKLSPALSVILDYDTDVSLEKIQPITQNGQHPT
mHtt clearance: clearance of mutant huntingtin inclusions, primary screen, imaging, HeLa Exon1htt(103Q)mCFP, confocal imaging. aggregate imaging; zero = plate's median compound well. inhibition, % at 1.5 µM. 47,000 compounds, 0.42% hits;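 active = inhibition of aggregate fluorescence above about 70%, also judged a hit by eye on the cell image, limit read from the data, passing the limit was not always enough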;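 also: cells exposed to compound for three days before fixation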
M1 ag: M1 muscarinic receptor agonists, primary screen, CHO-M1 cells, Fluo-4 calcium, agonist mode. Muscarinic acetylcholine receptor M1. Fluo-4 calcium fluorescence; stronger effect = higher value. B-score at 10 µM. 64,000 compounds, 3% hits. AID 626, 2007;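 active = fluorescence rise, raw or as B-score row- and column-corrected plate score, outside the 99.7% band of its plate's samples, either direction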
SF1 activator: activators of human SF-1, primary screen, cell-based, CHO-K1, Gal4-SF-1 LBD, luciferase luminescence | 65,000 compounds, 1.9% hits | Steroidogenic factor 1 (Homo sapiens), Q13285 | CHO-K1 Gal4-SF-1 LBD luciferase reporter; % increase over DMSO SF-1-specific signal | activation, % at 10 µM;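 active = activation above the mean activation of all tested compounds plus 3 SD, cut at about 50% in these data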
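Assay system – CHO-K1 cells with Gal4–hSF-1 LBD chimera plus Gal4-driven luciferase · Quantity – 4,000 cells per well · Times – compound added 1 h post-seeding, 20 h exposure at 37 °C, 5% CO2 · Measured by – luciferase light emission · Benchmarks – DMSO and mock-transfected background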
Starred values were filed as active, the others as inactive; . = not tested or not shown.

SMILES	RORA act	M1 antag	D1 mod	mHtt clearance	M1 ag	SF1 activator
Cn1c(C(=O)NCCCN2CCN(c3ccc(F)cc3)CC2)cc2c(=O)n(C)c3ccccc3c21	1.6	-0.327	-5.2*	.	-0.0298	-39.6
COc1ccc(CNc2nc3nc4c(c(=O)n3[nH]2)CCC4)cc1	.	.	.	30.9	.	.
COc1ccc(OC)c(NC(=O)CN(c2ccc(C)cc2)S(=O)(=O)c2c(C)noc2C)c1	14.4	-0.246	4.63*	.	0.0344	7.7
CC1CN(S(=O)(=O)c2ccc(NC(=O)CCN3C(=O)c4ccccc4C3=O)cc2)CC(C)O1 (configuration not stated)	-4.2	0.711	0.855	.	0.0241	11.4
CCOc1ccc2nc(NC(=O)Nc3cccs3)sc2c1	7.8	-0.0212	-3.78*	.	-4.98e-05	31.1
CCOc1cccc2cc(C(=O)NCc3cccnc3)c(=O)oc12	15.7	-0.158	0.844	-20.8	-1.04	4.4
Nc1nonc1-c1noc(CCCN2C(=O)c3ccccc3C2=O)n1	39.8	0.778	0.777	49.0	-0.0834	49.5*
Cc1cccc(NC(=O)c2cc3ccccc3c(=O)o2)n1	57.1*	.	-3.94	.	.	64.6*
O=C(CSc1ncnc2c1oc1ccccc12)Nc1nc2ccccc2s1	.	.	.	24.4	.	.
O=C(Nc1ccc(Cl)cc1)N1CCC(c2nc(-c3cccs3)no2)CC1	-1.1	0.00768	-0.915	4.4	-2.47*	6.0
Cc1cccc(-n2cnc3cc(C(=O)N4CCCCC4)ccc32)c1	15.5	0.121	0.959	27.2	0.886	54.6*
COc1ccc(C(=O)NCCSc2ccccn2)cc1	38.6	0.25	-5.33*	.	0.0178	30.0
CCn1c(SCC(=O)N2CCCc3ccccc32)nc2cccnc21	-0.3	-0.264	-0.585	27.3	-1.3	-16.0
Clc1ccc(-c2nnc(SCc3ccon3)o2)c(Cl)c1	-20.6	0.388	-4.7*	-70.7	-0.0801	6.2
COC(=O)c1cc2oc(C)cc2n1CC(=O)Nc1cc(C)cc(C)c1	-19.3	0.0776	-0.454	46.4	-0.0823	-10.4
CCN(CC)Cc1c(O)ccc2c([N+](=O)[O-])c(C)n(-c3ccc(OC)cc3)c12	.	.	.	70.6*	.	.
CCOc1ccc(OCC)c(NC(=O)CN(c2ccc(C)cc2)S(=O)(=O)c2c(C)noc2C)c1	9.9	-0.741	4.65*	28.4	-1.28	4.8
Cc1ccc(-c2nnc(N(C)C(=O)c3ccccn3)s2)cn1	3.5	-0.0179	-0.764	.	0.178	5.2
COc1ccc(-c2nnc(SC(C)C(=O)Nc3ccc4c(c3)OCCO4)o2)cc1 (configuration not stated)	25.3	0.522	-0.84	15.9	0.222	49.6*
COc1ccccc1-c1cc(C(=O)Nc2c(F)cc(F)cc2Br)no1	-10.8	0.406	-0.733	16.7	0.562	-19.2
CCOC(=O)C(NC(C)=O)(Nc1ccc(S(=O)(=O)Nc2ccncn2)cc1)C(F)(F)F (configuration not stated)	.	.	.	2.8	.	.
CCOc1ccc2sc(NS(=O)(=O)c3ccc(OC)c(OC)c3)nc2c1	-5.9	0.159	0.5	.	1.92	-9.1
Cc1ccc(-c2csc(NC(=O)c3ccno3)n2)cc1	60.3*	-0.977	-0.27	19.6	0.181	27.9
O=C(Nc1ccccc1)c1ccc2nc(-c3ccco3)c(-c3ccco3)nc2c1	-20.9	-0.108	-0.0191	.	0.912	3.8
Cc1ccnc2ccc(-c3nc4ccccc4o3)cc12	45.8	0.127	0.196	.	-0.0345	56.3*
SMILES	RORA act	M1 antag	D1 mod	mHtt clearance	M1 ag	SF1 activator
O=C(NCC1CCCO1)c1cc(-c2ccccc2)on1 (configuration not stated)	90.6*	0.241	0.269	.	-2.71	67.5*
c1ccc(-c2nc(Sc3ncnc4c3cnn4-c3ccccc3)n[nH]2)cc1	10.2	-0.104	-2.13	.	-1.5	-3.9
Brc1ccc(-c2nn3c(-c4ccncc4)nnc3s2)o1	-5.6	-3.14*	3.15	.	0.918	0.6
Cc1ccc(-c2noc(CCC(=O)Nc3ccc4c(c3)OCO4)n2)cc1	-11.4	0.853	0.00499	.	-0.8	-18.0
Cc1ccc(SCC(=O)Nc2ccccc2C(=O)O)cc1	.	.	.	-1.7	.	.
CCn1cc(C(=O)OCC(=O)Nc2c(C)n(C)n(-c3ccccc3)c2=O)c(=O)c2ccc(C)nc21	-10.2	0.11	0.642	-13.9	2.37	1.9
COc1cc(C)c(C(C)C)cc1S(=O)(=O)n1cnc(C)c1	79.8*	0.0677	0.845	.	0.76	14.7
Cn1c(C(=O)NCCCN2CCCC2=O)cc2c(=O)n(C)c3ccccc3c21	-15.4	0.535	0.0182	.	0.71	6.7
Clc1ccc(Nc2ncnc3c2cnn3-c2ccccc2)cc1	71.9*	0.306	-1.08	.	0.51	21.5
O=C(Nc1ccc(S(=O)(=O)N2CCOCC2)cc1)c1ccc(Cl)cc1	9.1	-0.553	-1.36	.	-0.429	-0.8
COc1ccc(CN2CCN(C)CC2)cc1OCc1ccccc1	-13.9	0.0892	-0.616	74.1*	-0.0293	8.3
Cn1c(C(=O)NCCN2CCOCC2)cc2c(=O)n(C)c3ccccc3c21	-15.2	0.397	-0.273	27.8	0.0953	-7.5
CCCCN1C(=O)/C(=C2\SC(N3CCCCC3)=NC2=O)c2ccccc21	59.7*	0.973	0.204	14.9	0.229	35.8
CCOc1ccccc1N(CC(=O)N1CCCCCC1)S(C)(=O)=O	2.5	1.37	-3.82*	-10.7	0.107	-2.9
Cc1ccc(CN(C)CCc2ccccn2)cc1	4.3	-1.22	-0.0778	-49.3	-0.178	2.3
COc1ccc(-c2nc(CS(=O)(=O)CC(=O)NCCc3cc(OC)ccc3OC)c(C)o2)cc1	5.3	-0.00749	-0.238	.	-0.0297	-22.0
COc1cc(OC)cc(C(=O)OCc2cc3ccccc3[nH]c2=O)c1	6.3	0.355	0.128	13.2	-0.113	6.7
O=C(Nc1cnc2ccccc2c1)N1CCCCC1	72.0*	0.745	-2.07	.	0.917	33.0
CN(C)/C=N/c1ncnc2c1cnn2-c1ccc(C(F)(F)F)cn1	-1.6	0.29	-1.65	-52.7	-0.214	81.8*
Cc1ccc2nc3c(cc(C#N)c(=O)n3CC3CCCO3)c(=O)n2c1 (configuration not stated)	-9.1	0.0492	-3.62*	.	-1.11	1.6
CCCC(O)(CCC)C(=O)NNc1ccccc1	.	.	.	-52.9	.	.
COc1cc(OC)c(NC2c3ccccc3C(=O)N2c2cc(C)ccn2)cc1Cl (configuration not stated)	84.0*	0.187	0.0223	.	-0.661	39.1
Cc1ccc2nc(C(O)C(O)c3nc4ccc(C)cc4[nH]3)[nH]c2c1 (configuration not stated)	22.6	0.488	-0.789	.	-2.53	51.0*
O=C(Cc1cccs1)Nc1nc2ccccc2s1	58.5*	0.0829	0.0719	-124.4	0.225	39.0
